According to article PMC7227796 (ACS chemical neuroscience, 2020):
Structures can show the parent of a compound that is named as a salt.

Assays:
[1] = molecular target: GluN1/GluN2A NMDA receptor (Rattus norvegicus, UniProt P35439+Q00959); assay: Two-electrode voltage-clamp recordings, Xenopus oocytes expressing GluN1/GluN2A; assay type: cell-based
Method in brief: (§1)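 Xenopus oocytes were injected with rat GluN1-1a and GluN2A, 2B, 2C or 2D cRNA at a 1:2 ratio. Two-electrode voltage clamp was run 2–6 days later at room temperature and −40 mV. Bath was 90 NaCl, 1 KCl, 10 HEPES, 0.5 BaCl2, 0.01 EDTA (mM), pH 7.4. Currents were evoked by 1 μM glutamate plus 100 μM glycine, with test compound gravity-perfused. Hill fits gave IC50 per oocyte (5–6 oocytes). Ki was derived by Cheng-Prusoff using earlier glutamate EC50 values.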

[2] = molecular target: GluN1/GluN2B NMDA receptor (Rattus norvegicus, UniProt P35439+Q00960); assay: Two-electrode voltage-clamp recordings, Xenopus oocytes expressing GluN1/GluN2B; assay type: cell-based
Chain of GluN1/GluN2B NMDA receptor (Q00960 27-1482, other chains not shown): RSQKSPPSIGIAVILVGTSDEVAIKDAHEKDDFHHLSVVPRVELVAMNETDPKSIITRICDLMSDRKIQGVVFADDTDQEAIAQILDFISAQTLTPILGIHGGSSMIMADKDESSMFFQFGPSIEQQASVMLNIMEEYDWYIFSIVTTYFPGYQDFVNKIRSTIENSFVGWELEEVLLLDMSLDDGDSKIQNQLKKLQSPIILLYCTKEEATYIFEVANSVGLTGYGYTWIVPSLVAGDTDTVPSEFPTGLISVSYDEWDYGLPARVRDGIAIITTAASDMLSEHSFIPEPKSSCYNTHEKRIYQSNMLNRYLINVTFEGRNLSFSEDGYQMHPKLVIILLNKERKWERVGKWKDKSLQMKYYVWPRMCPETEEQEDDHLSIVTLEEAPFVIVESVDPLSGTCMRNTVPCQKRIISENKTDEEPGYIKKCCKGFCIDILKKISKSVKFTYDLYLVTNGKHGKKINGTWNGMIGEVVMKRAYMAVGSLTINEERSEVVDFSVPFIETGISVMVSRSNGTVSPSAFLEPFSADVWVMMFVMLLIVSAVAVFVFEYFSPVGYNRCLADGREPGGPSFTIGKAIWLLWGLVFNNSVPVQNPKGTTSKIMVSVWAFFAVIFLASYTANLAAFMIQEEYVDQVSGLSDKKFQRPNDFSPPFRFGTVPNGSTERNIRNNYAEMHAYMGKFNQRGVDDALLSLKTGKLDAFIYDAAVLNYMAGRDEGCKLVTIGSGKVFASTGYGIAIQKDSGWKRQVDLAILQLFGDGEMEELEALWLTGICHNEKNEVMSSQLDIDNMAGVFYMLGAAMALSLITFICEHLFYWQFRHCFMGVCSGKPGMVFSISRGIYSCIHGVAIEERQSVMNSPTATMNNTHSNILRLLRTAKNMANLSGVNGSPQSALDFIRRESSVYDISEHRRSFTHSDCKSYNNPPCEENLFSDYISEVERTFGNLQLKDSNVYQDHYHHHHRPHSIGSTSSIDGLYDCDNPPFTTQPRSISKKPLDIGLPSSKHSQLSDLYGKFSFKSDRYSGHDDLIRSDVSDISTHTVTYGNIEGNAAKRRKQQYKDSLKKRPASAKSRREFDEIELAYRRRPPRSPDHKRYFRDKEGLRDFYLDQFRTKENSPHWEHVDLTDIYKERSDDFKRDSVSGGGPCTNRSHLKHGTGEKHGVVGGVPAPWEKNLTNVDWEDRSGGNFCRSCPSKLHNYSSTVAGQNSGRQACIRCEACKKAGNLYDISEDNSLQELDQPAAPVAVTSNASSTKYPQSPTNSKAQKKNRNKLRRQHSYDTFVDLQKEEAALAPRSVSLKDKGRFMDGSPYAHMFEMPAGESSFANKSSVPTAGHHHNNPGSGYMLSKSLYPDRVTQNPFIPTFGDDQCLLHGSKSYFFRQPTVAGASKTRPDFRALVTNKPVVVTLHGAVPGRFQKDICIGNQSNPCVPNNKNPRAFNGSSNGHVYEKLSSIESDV
Method in brief: as §1

[3] = molecular target: GluN1/GluN2C NMDA receptor (Rattus norvegicus, UniProt P35439+Q00961); assay: Two-electrode voltage-clamp recordings, Xenopus oocytes expressing GluN1/GluN2C; assay type: cell-based
Method in brief: as §1

[4] = molecular target: GluN1/GluN2D NMDA receptor (Rattus norvegicus, UniProt P35439+Q62645); assay: Two-electrode voltage-clamp recordings, Xenopus oocytes expressing GluN1/GluN2D; assay type: cell-based
Method in brief: as §1

native KA receptors [5] = details: rat synaptosomes, [3H]KA; earlier work, ref [36],[38],[39]; cited from earlier work
native AMPA receptors = assay: Radioligand binding at native AMPA receptors; details: rat synaptosomes, [3H]AMPA; for IC50: read-out: AMPA IC50, native iGluRs (synaptosomes)
Method in brief: (§2)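 Rat cortical synaptosomal membranes were labelled with 5 nM [3H]AMPA (AMPA), 5 nM [3H]KA (KA) or [3H]CGP39653 (NMDA). Test compound was run at 12–16 concentrations in triplicate, with three to six independent experiments. Cpm were fitted by nonlinear regression. Values are reported as pIC50 for AMPA and KA and as pKi for NMDA, each as mean with SEM.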

native KA receptors [6] = assay: Radioligand binding at native KA receptors; details: rat synaptosomes, [3H]KA
Method in brief: as §2

native NMDA receptors = assay: Radioligand binding at native NMDA receptors; parameters: species or system rat; details: for NMDA pKi with SEM (in brackets) / Ki: rat synaptosomes, [3H]CGP-39653; for Ki: read-out: NMDA Ki, native iGluRs (synaptosomes)
Method in brief: as §2

GluK1 = GluK1 (Rattus norvegicus, UniProt P22756); assay: Radioligand binding at recombinant homomeric GluK1
Chain of GluK1 (P22756 31-920 isoform P22756-4 limits assumed): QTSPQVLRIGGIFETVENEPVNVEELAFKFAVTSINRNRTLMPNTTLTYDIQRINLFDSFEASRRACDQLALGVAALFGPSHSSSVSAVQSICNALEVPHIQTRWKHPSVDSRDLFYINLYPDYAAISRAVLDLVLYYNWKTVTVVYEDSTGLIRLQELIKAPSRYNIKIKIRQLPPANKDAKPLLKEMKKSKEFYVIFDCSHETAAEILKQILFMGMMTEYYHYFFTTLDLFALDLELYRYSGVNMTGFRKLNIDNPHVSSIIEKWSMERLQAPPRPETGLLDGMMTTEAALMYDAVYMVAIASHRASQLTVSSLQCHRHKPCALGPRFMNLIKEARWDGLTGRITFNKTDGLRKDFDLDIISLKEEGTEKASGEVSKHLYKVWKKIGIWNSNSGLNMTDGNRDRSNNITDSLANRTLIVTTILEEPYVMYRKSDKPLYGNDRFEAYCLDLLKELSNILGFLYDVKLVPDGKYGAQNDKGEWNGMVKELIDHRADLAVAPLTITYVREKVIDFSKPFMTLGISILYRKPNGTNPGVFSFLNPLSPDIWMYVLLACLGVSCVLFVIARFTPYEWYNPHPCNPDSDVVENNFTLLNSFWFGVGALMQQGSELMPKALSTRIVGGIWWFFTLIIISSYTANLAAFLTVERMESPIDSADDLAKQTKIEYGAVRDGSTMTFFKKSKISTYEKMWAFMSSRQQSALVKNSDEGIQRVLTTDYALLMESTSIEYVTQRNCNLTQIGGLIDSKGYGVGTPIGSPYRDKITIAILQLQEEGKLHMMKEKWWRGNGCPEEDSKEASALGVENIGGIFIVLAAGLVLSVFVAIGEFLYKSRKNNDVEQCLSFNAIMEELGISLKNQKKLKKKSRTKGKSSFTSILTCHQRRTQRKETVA
Method in brief: (§3)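 Membranes from sf9 cells expressing rat homomeric GluK1, GluK2 or GluK3 were incubated in 50 mM Tris-HCl, pH 7.1, for 2 h at 4 °C. Radioligand was [3H]-(S)-NF608 for GluK1 and [3H]kainic acid for GluK2 and GluK3. Samples were filtered on GF/B, washed twice with ice-cold buffer, dried for 1 h at 70 °C and counted by scintillation. Ki came from 12–16-point triplicate curves. Single-point % specific binding is mean ± SD of three experiments, at 10 μM test compound where stated.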

GluK2 = GluK2 (Rattus norvegicus, UniProt P42260); assay: Radioligand binding at recombinant homomeric GluK2
Chain of GluK2 (P42260 32-908): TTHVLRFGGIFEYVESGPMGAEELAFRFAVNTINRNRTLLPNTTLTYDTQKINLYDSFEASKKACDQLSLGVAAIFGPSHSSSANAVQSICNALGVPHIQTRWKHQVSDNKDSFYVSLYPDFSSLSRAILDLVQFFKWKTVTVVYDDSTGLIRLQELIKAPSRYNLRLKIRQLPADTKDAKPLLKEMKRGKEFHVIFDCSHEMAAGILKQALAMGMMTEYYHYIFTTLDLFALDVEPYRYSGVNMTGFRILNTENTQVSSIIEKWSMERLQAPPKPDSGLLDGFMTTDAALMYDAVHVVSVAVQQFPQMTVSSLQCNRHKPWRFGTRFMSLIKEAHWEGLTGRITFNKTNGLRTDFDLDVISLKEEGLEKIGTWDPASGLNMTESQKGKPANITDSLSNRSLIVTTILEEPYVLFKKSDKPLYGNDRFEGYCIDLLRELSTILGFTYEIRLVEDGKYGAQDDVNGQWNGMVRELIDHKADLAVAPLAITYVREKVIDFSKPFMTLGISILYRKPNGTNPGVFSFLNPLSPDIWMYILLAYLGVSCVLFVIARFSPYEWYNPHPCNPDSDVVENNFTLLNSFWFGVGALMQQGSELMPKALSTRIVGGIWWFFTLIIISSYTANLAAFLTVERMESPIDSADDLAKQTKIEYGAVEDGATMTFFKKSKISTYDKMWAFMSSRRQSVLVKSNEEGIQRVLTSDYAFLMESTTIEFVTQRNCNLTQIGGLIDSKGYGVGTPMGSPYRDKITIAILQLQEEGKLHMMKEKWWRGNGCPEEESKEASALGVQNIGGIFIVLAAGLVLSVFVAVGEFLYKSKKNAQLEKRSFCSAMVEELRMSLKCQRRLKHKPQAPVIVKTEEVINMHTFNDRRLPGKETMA
Method in brief: as §3

GluK3 = GluK3 (Rattus norvegicus, UniProt P42264); assay: Radioligand binding at recombinant homomeric GluK3
Chain of GluK3 (P42264 32-919): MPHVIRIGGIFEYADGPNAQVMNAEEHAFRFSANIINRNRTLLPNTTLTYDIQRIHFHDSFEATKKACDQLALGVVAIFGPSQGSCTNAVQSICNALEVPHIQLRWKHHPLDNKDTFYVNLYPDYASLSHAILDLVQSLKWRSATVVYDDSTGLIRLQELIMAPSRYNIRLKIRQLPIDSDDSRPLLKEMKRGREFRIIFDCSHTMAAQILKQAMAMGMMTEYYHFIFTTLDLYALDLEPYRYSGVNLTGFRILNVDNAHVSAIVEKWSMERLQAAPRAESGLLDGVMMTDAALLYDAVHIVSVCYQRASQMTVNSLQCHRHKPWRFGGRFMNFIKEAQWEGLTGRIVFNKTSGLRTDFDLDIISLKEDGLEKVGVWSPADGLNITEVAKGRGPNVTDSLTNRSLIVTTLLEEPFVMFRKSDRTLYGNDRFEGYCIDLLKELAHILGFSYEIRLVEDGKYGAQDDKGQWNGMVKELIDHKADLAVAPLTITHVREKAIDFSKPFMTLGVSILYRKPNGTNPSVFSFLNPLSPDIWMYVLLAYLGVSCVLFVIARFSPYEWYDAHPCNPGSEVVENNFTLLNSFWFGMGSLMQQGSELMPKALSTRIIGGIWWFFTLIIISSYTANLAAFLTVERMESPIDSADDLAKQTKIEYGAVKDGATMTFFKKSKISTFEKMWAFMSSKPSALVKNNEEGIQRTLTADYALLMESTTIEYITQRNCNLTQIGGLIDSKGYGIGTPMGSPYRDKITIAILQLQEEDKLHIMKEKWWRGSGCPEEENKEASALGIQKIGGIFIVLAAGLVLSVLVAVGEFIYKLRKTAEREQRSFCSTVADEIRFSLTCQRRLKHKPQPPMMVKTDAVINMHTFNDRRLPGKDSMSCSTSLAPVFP
Method in brief: as §3

[7] = molecular target: GluN1/GluN2A NMDA receptor (Rattus norvegicus, UniProt Q00959); assay: Two-electrode voltage-clamp recordings, Xenopus oocytes expressing GluN1/GluN2A; assay type: cell-based; details: two-electrode voltage-clamp
Method in brief: as §1

GluA1 = GluA1 (Rattus norvegicus, UniProt P19490); assay: Radioligand binding at recombinant homomeric GluA1
Chain of GluA1 (P19490 19-907): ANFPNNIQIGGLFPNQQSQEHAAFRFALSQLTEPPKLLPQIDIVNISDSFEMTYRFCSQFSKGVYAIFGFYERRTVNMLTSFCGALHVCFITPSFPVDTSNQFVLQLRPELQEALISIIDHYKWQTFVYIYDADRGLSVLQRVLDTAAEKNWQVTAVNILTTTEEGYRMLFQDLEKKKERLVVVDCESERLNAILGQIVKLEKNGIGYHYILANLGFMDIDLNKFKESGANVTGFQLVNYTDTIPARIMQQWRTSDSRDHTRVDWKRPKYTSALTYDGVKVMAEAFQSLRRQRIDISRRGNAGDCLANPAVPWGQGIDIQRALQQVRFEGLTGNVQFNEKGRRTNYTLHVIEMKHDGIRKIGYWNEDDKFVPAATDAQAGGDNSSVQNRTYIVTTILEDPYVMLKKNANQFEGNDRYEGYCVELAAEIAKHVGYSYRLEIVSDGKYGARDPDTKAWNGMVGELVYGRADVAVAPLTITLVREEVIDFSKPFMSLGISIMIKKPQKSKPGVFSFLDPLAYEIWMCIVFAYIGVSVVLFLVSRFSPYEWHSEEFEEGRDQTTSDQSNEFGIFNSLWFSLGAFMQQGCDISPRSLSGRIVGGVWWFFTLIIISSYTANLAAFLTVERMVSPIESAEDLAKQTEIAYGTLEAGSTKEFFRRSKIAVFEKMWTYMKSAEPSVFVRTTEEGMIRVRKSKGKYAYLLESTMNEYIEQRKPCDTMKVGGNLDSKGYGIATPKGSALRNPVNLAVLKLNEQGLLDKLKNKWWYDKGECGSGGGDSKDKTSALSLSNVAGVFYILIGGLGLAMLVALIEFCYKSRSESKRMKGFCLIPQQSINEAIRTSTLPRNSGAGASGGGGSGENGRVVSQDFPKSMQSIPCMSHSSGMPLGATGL
Method in brief: (§4)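 Membranes from sf9 cells expressing rat homomeric GluA1 or GluA2 were incubated with [3H]-(S)-AMPA and test compound for 2 h at 4 °C. Buffer was 50 mM Tris-HCl, 0.1 M KSCN, 2.5 mM CaCl2, pH 7.2. Samples were filtered on GF/C, washed twice with ice-cold buffer and counted by scintillation. Competition curves used 12–16 concentrations in triplicate. Ki came from a one-site fit and nH from a four-parameter logistic fit.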

GluA2 = GluA2 (Rattus norvegicus, UniProt P19491); assay: Radioligand binding at recombinant homomeric GluA2
Method in brief: as §4

Row | Structure (SMILES) | IC50 [1] | IC50 [2] | IC50 [3] | IC50 [4] | KA (IC50), native iGluRs (native KA receptors [5]) | IC50 (native AMPA receptors) | KA IC50, native iGluRs (synaptosomes) (native KA receptors [6]) | NMDA pKi with SEM (in brackets) (native NMDA receptors) | Ki (native NMDA receptors) | Ki (GluK1) | Ki (GluK2) | Ki (GluK3) | selectivity for GluN1/2A over GluN1/2B and GluN1/2C [7] | selectivity for GluN1/2A over GluN1/2D [7] | AMPA pIC50 with SEM (in brackets) (native AMPA receptors) | KA pIC50 with SEM (in brackets) (native KA receptors [6]) | increase in affinity for native NMDA receptors (native NMDA receptors; compared to 4a) | selectivity/preference for NMDA receptors over AMPA and KA receptors (native NMDA receptors; native receptors) | Ki (GluA1) | Ki (GluA2)
1 | Cl.O=C(O)c1cccc([C@H]2CCN[C@@H]2C(=O)O)c1 [4a, (2S,3R)-3-(3-Carboxyphenyl)pyrrolidine-2-carboxylic acid hydrochloride] | 11800 ± 230 nM | 34.5 ± 0.97 µM | 91.2 ± 2.6 µM | > 100 µM | 22 µM |  |  |  |  |  |  |  |  |  |  |  |  |  |  | 
2 | Cl.O=C(O)c1cc([C@H]2CCN[C@@H]2C(=O)O)ccc1Br [4f, (2S,3R)-3-(4-Bromo-3-carboxyphenyl)pyrrolidine-2-carboxylic acid hydrochloride] |  |  |  |  | >100 µM |  |  |  |  |  |  |  |  |  |  |  |  |  |  | 
3 | O=C(O)c1ccc([C@H]2CCN[C@@H]2C(=O)O)cc1C(=O)O [4h, 4-((2S,3R)-2-Carboxypyrrolidin-3-yl)phthalic acid tri sodium salt] | 750 ± 30 nM | 4.24 ± 0.13 µM | 5.17 ± 0.12 µM | 24.3 ± 1.46 µM |  | > 100 µM | >100 µM | 5.88 ± 0.06 | 1.3 µM | > 100 µM | > 100 µM | > 100 µM | 6 to 10 fold | 32 to 34 fold |  |  |  |  |  | 
4 | Cl.O=C(O)c1cc(C(=O)O)cc([C@H]2CCN[C@@H]2C(=O)O)c1 [5c, 5-((2S,3R)-2-Carboxypyrrolidin-3-yl)isophthalic acid hydrochloride] | 630 ± 10 nM | 4.37 ± 0.17 µM | 6.27 ± 0.13 µM | 21.2 ± 0.37 µM |  | 36 µM | 63 µM | 6.32 ± 0.03 | 0.48 µM | 12.5 ± 1.7 µM | > 100 µM | 15.7 ± 3.1 µM | 6 to 10 fold | 32 to 34 fold | 4.45 ± 0.04 | 4.21 ± 0.05 | 9 fold | 75 fold |  | 
5 | Cl.O=C(O)c1cc(-c2ccccn2)cc([C@H]2CCN[C@@H]2C(=O)O)c1 [5e, (2S,3R)-3-(3-Carboxy-5-(pyridin-2-yl)phenyl)pyrrolidine-2-carboxylic acid hydrochloride] |  |  |  |  |  | 40 µM | 20 µM | 5.42±0.01 | 3.8 µM | 20 ± 1.8 µM | > 100 µM | 6.4 ± 0.41 µM |  |  | 4.40±0.05 | 4.71±0.05 |  |  | 19 µM | 55 µM
6 | Cl.O=C(O)c1cc(-c2cccnc2)cc([C@H]2CCN[C@@H]2C(=O)O)c1 [5f, (2S,3R)-3-(3-Carboxy-5-(pyridin-3-yl)phenyl)pyrrolidine-2-carboxylic acid hydrochloride] |  |  |  |  |  | 29 µM | 23 µM | 5.51±0.02 | 3.1 µM | 25 ± 1.2 µM | > 100 µM | 5.9 ± 0.62 µM |  |  | 4.57±0.13 | 4.65±0.03 |  |  | 15 µM | 40 µM
7 | Cl.O=C(O)c1cc(-c2ccncc2)cc([C@H]2CCN[C@@H]2C(=O)O)c1 [5g, (2S,3R)-3-(3-Carboxy-5-(pyridin-4-yl)phenyl)pyrrolidine-2-carboxylic acid hydrochloride] |  |  |  |  |  | 27 µM | 25 µM | 5.76±0.01 | 1.7 µM | 22 ± 2.3 µM | > 100 µM | 6.5 ± 0.92 µM |  |  |  | 4.61±0.05 |  |  | 12 µM | 33 µM
8 | Cl.O=C(O)c1cc(-c2cncnc2)cc([C@H]2CCN[C@@H]2C(=O)O)c1 [5h, (2S,3R)-3-(3-Carboxy-5-(pyrimidin-5-yl)phenyl)pyrrolidine-2-carboxylic acid hydrochloride] |  |  |  |  |  | 59 µM | >100 µM | 4.98±0.01 | 10 µM | 100 µM | 100 µM | 13 ± 0.17 µM |  |  | 4.30±0.13 |  |  |  | 22.7 µM | 82.9 µM
9 | Cl.O=C(O)c1cc(-c2cnc(O)nc2)cc([C@H]2CCN[C@@H]2C(=O)O)c1 [5i, (2S,3R)-3-(3-Carboxy-5-(2-hydroxypyrimidin-5-yl)phenyl)pyrrolidine-2-carboxylic acid hydrochloride] |  |  |  |  |  | 13 µM | >100 µM | 5.39±0.03 | 4.1 µM | 76 ± 1.8 µM | > 100 µM | 16 ± 0.98 µM |  |  | 4.92±0.13 |  |  |  | 10 µM | 56 µM
